This is an account of results in ChEMBL document CHEMBL3797060, “Discovery of 5-Chloro-1-(5-chloro-2-(methylsulfonyl)benzyl)-2-imino-1,2-dihydropyridine-3-carboxamide (TAK-259) as a Novel, Selective, and Orally Active α1D Adrenoceptor Antagonist with Antiurinary Frequency Effects: Reducing Human Ether-a-go-go-Related Gene (hERG) Liabilities” (J Med Chem, 2016).

Data set [1] addresses Voltage-gated inwardly rectifying potassium channel KCNH2 (Homo sapiens, UniProt Q12809). Kind of data set: Inhibition of human ERG channel expressed in CHO cells assessed as peak tail current at 10 uM incubated for 5 mins by patch-clamp assay. As to conditions: cho, 5 min, 10 µM. The class given is cell-based. In short, it runs like this:
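CHO cells stably expressing hERG, grown at 32 °C, 5% CO2 in Ham's F-12 with 10% FBS and 500 µg/mL Geneticin. Population patch clamp with PBS (Ca/Mg) outside, KCl/MgCl2/EGTA/HEPES pH 7.3 inside, amphotericin B perforation. Holding −80 mV, step to 40 mV 2 s, then −50 mV 2 s. Peak tail current taken before and after 5 min compound exposure, inhibition = 100 − post/pre×100, n = 3 or 4.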

A further data set addresses CYP3A4 (Homo sapiens, UniProt P08684). Briefly: Reversible inhibition of CYP3A4 in human liver microsomes at 10 uM using midazolam as substrate incubated for 10 mins by LC/MS/MS analysis. It counts as ADME. The following applies: probe midazolam. The gist of the method: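 Midazolam incubated with 0.1 mg/mL microsomes and test compound at 37 °C. Stopped with acetonitrile/water and centrifuged. 1'-Hydroxymidazolam peak measured in the supernatant.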

Data set [2] is described as follows: Clearance in human liver microsomes at 1 uM after 15 to 30 mins by LC/MS/MS analysis. The class given is ADME. The following applies: read-out: CLH. In short, it runs like this: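 Incubated with 0.2 mg/mL microsomal protein in 50 mM potassium phosphate, pH 7.4. Reaction started with an NADPH-generating system (MgCl2, glucose-6-phosphate, β-NADP+, G6P dehydrogenase). Stopped with acetonitrile at 15 and 30 min, then analysed for remaining compound. Metabolic velocity taken as the slope of the concentration-time plot.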

Data set [3] in a line: Permeability of compound at pH 7.4 by PAMPA. It counts as ADME. As to conditions: read-out: permeability.
The target of data set [4] is T1, Alpha-1D adrenergic receptor (Homo sapiens, UniProt P25100).
T1 sequence (P25100 whole entry): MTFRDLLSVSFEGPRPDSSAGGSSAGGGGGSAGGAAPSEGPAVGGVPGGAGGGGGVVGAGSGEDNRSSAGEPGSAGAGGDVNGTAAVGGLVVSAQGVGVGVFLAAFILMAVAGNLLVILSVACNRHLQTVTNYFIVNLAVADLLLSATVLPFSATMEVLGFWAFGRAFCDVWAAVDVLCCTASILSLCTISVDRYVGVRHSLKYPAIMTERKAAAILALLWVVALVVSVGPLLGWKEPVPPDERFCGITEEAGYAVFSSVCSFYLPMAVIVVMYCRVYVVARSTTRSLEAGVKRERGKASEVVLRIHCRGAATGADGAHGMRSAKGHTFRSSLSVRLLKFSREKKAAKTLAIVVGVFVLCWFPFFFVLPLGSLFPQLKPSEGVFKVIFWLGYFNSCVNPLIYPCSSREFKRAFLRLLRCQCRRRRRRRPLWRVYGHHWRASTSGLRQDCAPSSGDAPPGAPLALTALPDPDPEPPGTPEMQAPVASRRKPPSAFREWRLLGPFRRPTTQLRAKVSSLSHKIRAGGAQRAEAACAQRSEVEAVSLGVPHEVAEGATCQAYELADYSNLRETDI
Kind of data set: Displacement of 7-methoxy-[3H]-prazosin from human alpha1D adrenergic receptor expressed in CHO-K1 cell membranes incubated for 60 mins by liquid scintillation counting analysis. In short, it runs like this: (§1)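 CHO-K1 stable-line membranes (10 µg protein), 2.5 nmol/L ligand, Tris-HCl pH 7.5 with MgCl2, EDTA and 0.5% BSA, 12 compound concentrations, room temperature. Filtered and counted; nonspecific binding with 10 µmol/L phentolamine. IC50 by logistic regression, converted to Ki by Cheng-Prusoff with Kd 0.93 (α1A), 0.35 (α1B), 0.26 (α1D) nmol/L. Triplicate mean, 95% CI.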

The target of data set [5] is T2, Alpha-1A adrenergic receptor (Homo sapiens, UniProt P35348).
T2 sequence (P35348 whole entry): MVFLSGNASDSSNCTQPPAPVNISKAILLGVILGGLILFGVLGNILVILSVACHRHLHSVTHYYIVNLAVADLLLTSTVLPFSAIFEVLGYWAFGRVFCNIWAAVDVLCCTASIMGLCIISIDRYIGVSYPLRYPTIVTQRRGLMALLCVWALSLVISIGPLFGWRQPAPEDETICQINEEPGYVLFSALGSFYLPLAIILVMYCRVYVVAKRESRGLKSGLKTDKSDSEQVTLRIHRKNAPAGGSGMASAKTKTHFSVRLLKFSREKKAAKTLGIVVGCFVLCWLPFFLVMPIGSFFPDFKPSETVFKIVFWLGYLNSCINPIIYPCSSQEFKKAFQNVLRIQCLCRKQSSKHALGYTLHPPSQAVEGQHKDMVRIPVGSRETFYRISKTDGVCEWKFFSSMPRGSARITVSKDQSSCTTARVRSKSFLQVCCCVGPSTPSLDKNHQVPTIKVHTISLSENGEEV
Kind of data set: Displacement of 7-methoxy-[3H]-prazosin from human alpha1A adrenergic receptor expressed in CHO-K1 cell membranes incubated for 60 mins by liquid scintillation counting analysis. The gist of the method:
as §1

In data set [6] the target is T3, Alpha-1B adrenergic receptor (Homo sapiens, UniProt P35368).
T3 sequence (P35368 whole entry): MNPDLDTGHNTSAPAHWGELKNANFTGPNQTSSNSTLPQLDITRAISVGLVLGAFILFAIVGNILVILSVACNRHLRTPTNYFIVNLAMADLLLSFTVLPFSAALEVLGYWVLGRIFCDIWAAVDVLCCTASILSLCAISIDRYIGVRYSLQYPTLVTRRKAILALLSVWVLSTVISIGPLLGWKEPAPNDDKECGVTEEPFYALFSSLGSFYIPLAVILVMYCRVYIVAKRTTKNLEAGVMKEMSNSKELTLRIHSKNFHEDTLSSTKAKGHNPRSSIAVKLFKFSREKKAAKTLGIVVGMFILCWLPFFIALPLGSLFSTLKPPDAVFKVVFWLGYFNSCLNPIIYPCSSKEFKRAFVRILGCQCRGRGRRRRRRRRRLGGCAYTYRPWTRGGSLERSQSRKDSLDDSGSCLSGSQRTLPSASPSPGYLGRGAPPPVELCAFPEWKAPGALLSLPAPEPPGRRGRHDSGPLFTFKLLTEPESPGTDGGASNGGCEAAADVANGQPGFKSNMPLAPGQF
Kind of data set: Displacement of 7-methoxy-[3H]-prazosin from human alpha1B adrenergic receptor expressed in CHO-K1 cell membranes incubated for 60 mins by liquid scintillation counting analysis. In short, it runs like this: as §1

The target in data set [7] is T4, 5-hydroxytryptamine receptor 1A (Homo sapiens, UniProt P08908).
T4 sequence (P08908 whole entry): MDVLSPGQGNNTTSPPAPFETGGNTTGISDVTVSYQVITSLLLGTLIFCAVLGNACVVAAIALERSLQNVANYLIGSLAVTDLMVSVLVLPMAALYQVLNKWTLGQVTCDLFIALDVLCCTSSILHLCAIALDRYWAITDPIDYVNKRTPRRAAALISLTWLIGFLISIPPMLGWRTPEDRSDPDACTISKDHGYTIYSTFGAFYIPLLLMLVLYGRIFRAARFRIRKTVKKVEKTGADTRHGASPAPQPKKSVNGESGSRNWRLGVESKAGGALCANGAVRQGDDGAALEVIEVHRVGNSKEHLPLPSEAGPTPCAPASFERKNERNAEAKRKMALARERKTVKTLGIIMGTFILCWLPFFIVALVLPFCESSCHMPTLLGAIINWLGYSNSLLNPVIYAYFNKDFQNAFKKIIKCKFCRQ
Briefly: Inhibition of 5-HT 1A receptor (unknown origin).

Voltage-gated inwardly rectifying potassium channel KCNH2, sequence (Q12809 whole entry): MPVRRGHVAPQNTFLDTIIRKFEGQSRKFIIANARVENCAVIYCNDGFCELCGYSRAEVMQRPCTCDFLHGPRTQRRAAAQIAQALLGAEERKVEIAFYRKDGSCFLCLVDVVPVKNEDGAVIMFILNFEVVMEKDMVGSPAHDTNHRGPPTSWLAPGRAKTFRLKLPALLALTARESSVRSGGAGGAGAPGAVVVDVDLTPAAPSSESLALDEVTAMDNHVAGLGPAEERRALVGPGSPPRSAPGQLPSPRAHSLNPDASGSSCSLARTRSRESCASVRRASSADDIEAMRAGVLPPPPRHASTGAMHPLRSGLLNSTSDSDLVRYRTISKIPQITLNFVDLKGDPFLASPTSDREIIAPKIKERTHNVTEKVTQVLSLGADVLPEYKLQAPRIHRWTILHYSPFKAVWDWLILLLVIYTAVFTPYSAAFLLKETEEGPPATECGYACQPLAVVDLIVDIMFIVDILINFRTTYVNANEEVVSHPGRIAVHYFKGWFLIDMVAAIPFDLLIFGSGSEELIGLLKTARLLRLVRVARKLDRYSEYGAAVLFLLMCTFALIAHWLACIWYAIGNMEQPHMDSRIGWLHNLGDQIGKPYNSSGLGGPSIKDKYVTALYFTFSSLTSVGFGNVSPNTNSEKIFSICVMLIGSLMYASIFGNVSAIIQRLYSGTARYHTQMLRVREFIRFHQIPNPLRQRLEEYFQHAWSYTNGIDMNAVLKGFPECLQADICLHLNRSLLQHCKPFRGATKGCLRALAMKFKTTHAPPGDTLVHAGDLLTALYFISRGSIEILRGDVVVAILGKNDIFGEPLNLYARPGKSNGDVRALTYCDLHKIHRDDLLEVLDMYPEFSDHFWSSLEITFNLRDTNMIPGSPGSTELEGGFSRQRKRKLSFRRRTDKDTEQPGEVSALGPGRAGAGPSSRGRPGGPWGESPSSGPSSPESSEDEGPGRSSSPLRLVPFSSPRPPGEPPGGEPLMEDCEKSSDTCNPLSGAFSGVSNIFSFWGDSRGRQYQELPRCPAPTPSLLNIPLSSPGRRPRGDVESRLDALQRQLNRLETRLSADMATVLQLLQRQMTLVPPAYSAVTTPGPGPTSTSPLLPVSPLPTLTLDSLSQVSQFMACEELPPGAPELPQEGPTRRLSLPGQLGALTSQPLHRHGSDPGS
CYP3A4, sequence (P08684 whole entry): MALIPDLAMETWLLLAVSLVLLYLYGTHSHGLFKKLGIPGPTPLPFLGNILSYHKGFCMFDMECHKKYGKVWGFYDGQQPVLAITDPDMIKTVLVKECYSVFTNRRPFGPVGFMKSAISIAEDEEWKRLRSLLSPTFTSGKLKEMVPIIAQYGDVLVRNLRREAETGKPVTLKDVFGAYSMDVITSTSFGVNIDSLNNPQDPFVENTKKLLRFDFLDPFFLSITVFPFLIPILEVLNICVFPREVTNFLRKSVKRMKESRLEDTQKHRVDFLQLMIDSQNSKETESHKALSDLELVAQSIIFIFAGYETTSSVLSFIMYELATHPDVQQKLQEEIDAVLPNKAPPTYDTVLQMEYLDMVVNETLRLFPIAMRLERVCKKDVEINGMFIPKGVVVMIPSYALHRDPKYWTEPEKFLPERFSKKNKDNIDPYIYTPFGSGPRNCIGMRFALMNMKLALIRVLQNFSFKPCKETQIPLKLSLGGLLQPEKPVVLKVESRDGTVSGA

Turning to `Cl.N=c1c(C(N)=O)cc(Cl)cn1Cc1cccc(Cl)c1`, in data set [1], the “inhibition (INH)” value is listed as 47%. In addition, the inhibition at 10 min, 10 µM against CYP3A4 is -1.6%. Moreover, in data set [2], the microsomal CLint at 1 µM is 3 µL/min/mg. Besides, the Papp in data set [3] amounted to 11.6 ×10⁻⁶ cm/s.

As to `N=c1c(C(N)=O)cc(Cl)cn1Cc1ccccc1`, the figures for the Ki in data set [4], in data set [5] and in data set [6] were 0.03 µM, above 2.7 µM and above 1.2 µM, respectively. Besides, in data set [7], the IC50 is above 1 µM.
